According to PMC3182555 (Nature chemical biology, 2011):

Columns and labels:
β2-microglobulin (β2m) [1] = molecular target: T1, β2-microglobulin (β2m) (Homo sapiens, UniProt P61769); experiment: ESI-IMS-MS of non-covalent complexes; assay type: biochemical
Summary of the method: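 45 μM β2m at pH 2.5 with test compound (0–1125 μM), shaken at 600 rpm, 25 °C, 48 h, three or more replicates pooled. Spun at 16,300x g for 30 min. Supernatant run on SDS-PAGE, and bands quantified as percent soluble protein versus compound:β2m molar ratio. Binding: 38 μM β2m, 10 mM ammonium formate pH 2.5, 40 or 400 μM compound, 10% acetonitrile, ESI-IMS-MS at 70 V cone.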

β2-microglobulin (β2m) [2] = molecular target: T1, β2-microglobulin (β2m); experiment: ESI-IMS-MS of non-covalent complexes; assay type: binding

T1 sequence (P61769 21-119): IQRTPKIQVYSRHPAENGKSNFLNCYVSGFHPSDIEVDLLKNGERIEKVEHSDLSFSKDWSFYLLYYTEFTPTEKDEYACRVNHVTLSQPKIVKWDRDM

Structure (SMILES) | IC50 (β2-microglobulin (β2m) [1]) [µM] | ESI-IMS-MS of non-covalent complexes (β2-microglobulin (β2m) [2])
CO[C@H]1/C=C/O[C@@]2(C)Oc3c(C)c(O)c4c(O)c(cc(O)c4c3C2=O)NC(=O)/C(C)=C\C=C\[C@H](C)[C@H](O)[C@@H](C)[C@@H](O)[C@@H](C)[C@H](OC(C)=O)[C@@H]1C [rifamycin SV] | ~300 | 
CO[C@H]1/C=C/O[C@@]2(C)Oc3c(C)c(O)c4c(O)c(c5c(nc6cc(C)ccn65)c4c3C2=O)NC(=O)/C(C)=C\C=C\[C@H](C)[C@H](O)[C@@H](C)[C@@H](O)[C@@H](C)[C@H](OC(C)=O)[C@@H]1C [rifaximin] |  | Instead, only the most compact conformer shows binding to this ligand (Figure 4c).
